Measurements taken from ChEMBL document CHEMBL5316281, “Trojan Horse Siderophore Conjugates Induce Pseudomonas aeruginosa Suicide and Qualify the TonB Protein as a Novel Antibiotic Target” (2023).
Calls of active or inactive are those of the source. The calls are words filed in the database; no cut-off is given here. Where a SMILES comes first, the peptide text is derived from it. The star is where a group is joined. X1 = O=C(COCC(=O)*)NCCOCCOCCOCCOCCOCCOCCOCCOCCn1cc(CCCC(=O)Nc2c(CNC(=O)c3cccc(O)c3O)cc(CNC(=O)c3cccc(O)c3O)cc2CNC(=O)c2cccc(O)c2O)nn1

Experiments:
Pseudomonas aeruginosa [1] = assay: Antimicrobial activity against Pseudomonas aeruginosa PAO1 assessed as inhibition of bacterial growth in presence of iron-depleted CAA medium; type: functional, organism-based
Pseudomonas aeruginosa [2] = assay: Antimicrobial activity against Pseudomonas aeruginosa harboring deltapvdF-deltapchA mutant assessed as decrease in fptA transcription level at 10 uM incubated for 8 hrs in presence of iron-depleted CAA medium by qRT-PCR analysis; type: functional, organism-based
Method in brief: (§1)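 Cells grown in CAA medium for 8 h at 30 °C with vigorous shaking, with or without 10 μM compound; 2.5 x 10⁸ cells stabilized in two volumes RNAprotect; RNA processed per earlier protocol; RT-qPCR with primer efficiencies from serially diluted genomic DNA; double ΔCT analysis.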

Pseudomonas aeruginosa [3] = assay: Antimicrobial activity against Pseudomonas aeruginosa harboring deltapvdF-deltapchA mutant assessed as effect on pirA transcription level at 10 uM incubated for 8 hrs in presence of iron-depleted CAA medium by qRT-PCR analysis; type: functional, organism-based; method in brief: as §1
Pseudomonas aeruginosa [4] = assay: Antimicrobial activity against Pseudomonas aeruginosa harboring deltapvdF-deltapchA mutant assessed as increase in pfeA transcription level at 10 uM incubated for 8 hrs in presence of iron-depleted CAA medium by qRT-PCR analysis; type: functional, organism-based; method in brief: as §1
Pseudomonas aeruginosa [5] = assay: Antimicrobial activity against Pseudomonas aeruginosa harboring deltapvdF-deltapchA mutant with PirA deletion assessed as reduction of bacterial growth at 10 uM by growth kinetic assay; type: functional, organism-based
Method in brief: (§2)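 Overnight LB culture washed, regrown in CAA at 30 °C, washed, resuspended in CAA at OD600 0.02; fresh sterile-filtered aqueous compound added to 10 µM final; OD600 read in plate reader for 48 h at 30 °C with regular agitation.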

Pseudomonas aeruginosa [6] = assay: Antimicrobial activity against Pseudomonas aeruginosa harboring deltapvdF-deltapchA mutant with PfeA deletion assessed as reduction of bacterial growth at 10 uM by growth kinetic assay; type: functional, organism-based; method in brief: as §2
Pseudomonas aeruginosa [7] = assay: Antimicrobial activity against Pseudomonas aeruginosa harboring deltapvdF-deltapchA mutant with PirA-PfeA dual deletion assessed as reduction of bacterial growth at 10 uM by growth kinetic assay; type: functional, organism-based; method in brief: as §2
Pseudomonas aeruginosa [8] = assay: Antimicrobial activity against Pseudomonas aeruginosa harboring deltapvdF-deltapchA mutant assessed as inhibition of bacterial growth by measuring minimal inhibitory concentration incubated for 24 hrs in presence of iron-depleted CAA medium; type: functional
Pseudomonas aeruginosa [9] = assay: Antimicrobial activity against Pseudomonas aeruginosa harboring deltapvdF-deltapchA mutant assessed as inhibition of bacterial growth by measuring minimal inhibitory concentration incubated for 48 hrs in presence of iron-depleted CAA medium; type: functional
Pseudomonas aeruginosa [10] = assay: Antimicrobial activity against Pseudomonas aeruginosa PAO1 assessed as fold increase in pfeA transcription level at 10 uM incubated for 8 hrs in presence of iron-depleted CAA medium by qRT-PCR analysis; type: functional; method in brief: as §1

Molecule	Activity (Pseudomonas aeruginosa [1])	Activity (Pseudomonas aeruginosa [2])	Activity (Pseudomonas aeruginosa [3])	Activity (Pseudomonas aeruginosa [4])	Activity (Pseudomonas aeruginosa [5])	Activity (Pseudomonas aeruginosa [6])	Activity (Pseudomonas aeruginosa [7])	MIC (Pseudomonas aeruginosa [8]) [µM]	MIC (Pseudomonas aeruginosa [9]) [µM]	fold change (FC) (Pseudomonas aeruginosa [10])
H-SLIRVSQDDLVQMSPSVISAARPK-NH2	inactive	Active	inactive	inactive	inactive	inactive	inactive			
H-DSSVDLGATMITSNQLGTIK-NH2	inactive	Active	inactive	inactive	inactive	inactive	inactive			
CC[C@H](C)[C@H](NC(=O)[C@H](CCSC)NC(=O)[C@@H](NC(=O)[C@H](C)NC(=O)CNC(=O)[C@H](CC(C)C)NC(=O)[C@H](CC(=O)O)NC(=O)[C@@H](NC(=O)[C@H](CO)NC(=O)[C@H](CO)NC(=O)[C@@H](N)CC(=O)O)C(C)C)[C@@H](C)O)C(=O)N[C@H](C(=O)N[C@@H](CO)C(=O)N[C@@H](CC(N)=O)C(=O)N[C@@H](CCC(N)=O)C(=O)N[C@@H](CC(C)C)C(=O)NCC(=O)N[C@H](C(=O)N[C@H](C(=O)N[C@@H](CCCCNC(=O)COCC(=O)NCCOCCOCCOCCOCCOCCOCCOCCOCCn1cc(CCCC(=O)Nc2c(CNC(=O)c3cccc(O)c3O)cc(CNC(=O)c3cccc(O)c3O)cc2CNC(=O)c2cccc(O)c2O)nn1)C(N)=O)[C@@H](C)CC)[C@@H](C)O)[C@@H](C)O (H-DSSVDLGATMITSNQLGTIK(X1)-NH2)	inactive	Active	inactive	Active	inactive	Active	Active	> 64	> 64	
CC[C@H](C)[C@H](NC(=O)[C@H](CC(C)C)NC(=O)[C@H](CO)NC(=O)COCC(=O)NCCOCCOCCOCCOCCOCCOCCOCCOCCn1cc(CCCC(=O)Nc2c(CNC(=O)c3cccc(O)c3O)cc(CNC(=O)c3cccc(O)c3O)cc2CNC(=O)c2cccc(O)c2O)nn1)C(=O)N[C@@H](CCCNC(=N)N)C(=O)N[C@H](C(=O)N[C@@H](CO)C(=O)N[C@@H](CCC(N)=O)C(=O)N[C@@H](CC(=O)O)C(=O)N[C@@H](CC(=O)O)C(=O)N[C@@H](CC(C)C)C(=O)N[C@H](C(=O)N[C@@H](CCC(N)=O)C(=O)N[C@@H](CCSC)C(=O)N[C@@H](CO)C(=O)N1CCC[C@H]1C(=O)N[C@@H](CO)C(=O)N[C@H](C(=O)N[C@H](C(=O)N[C@@H](CO)C(=O)N[C@@H](C)C(=O)N[C@@H](C)C(=O)N[C@@H](CCCNC(=N)N)C(=O)N1CCC[C@H]1C(=O)N[C@@H](CCCCN)C(N)=O)[C@@H](C)CC)C(C)C)C(C)C)C(C)C (X1-SLIRVSQDDLVQMSPSVISAARPK-NH2)	inactive				inactive	Active	Active	> 64	> 64	
CC[C@H](C)[C@H](NC(=O)[C@@H](NC(=O)COCC(=O)NCCOCCOCCOCCOCCOCCOCCOCCOCCn1cc(CCCC(=O)Nc2c(CNC(=O)c3cccc(O)c3O)cc(CNC(=O)c3cccc(O)c3O)cc2CNC(=O)c2cccc(O)c2O)nn1)C(C)C)C(=O)N[C@@H](CCC(=O)O)C(=O)N[C@@H](CC(C)C)C(=O)NCC(=O)N[C@@H](CCC(=O)O)C(=O)N[C@@H](CCC(N)=O)C(=O)N[C@H](C(=O)N[C@H](C(=O)N[C@H](C(=O)N[C@@H](C)C(=O)N[C@H](C(=O)N[C@@H](C)C(=O)N[C@@H](CCC(N)=O)C(=O)N[C@@H](CCC(=O)O)C(=O)N[C@@H](CCC(=O)O)C(=O)N[C@H](C(=O)N[C@@H](CCCCN)C(=O)N[C@@H](CCC(N)=O)C(=O)N[C@@H](CCCCN)C(N)=O)[C@@H](C)O)[C@@H](C)O)C(C)C)C(C)C)[C@@H](C)O (X1-VIELGEQTVVATAQEETKQK-NH2)	inactive				inactive	Active	Active	> 64	> 64	
CC[C@H](C)[C@H](NC(=O)[C@H](CC(C)C)NC(=O)[C@@H](N)CO)C(=O)N[C@@H](CCCNC(=N)N)C(=O)N[C@H](C(=O)N[C@@H](CO)C(=O)N[C@@H](CCC(N)=O)C(=O)N[C@@H](CC(=O)O)C(=O)N[C@@H](CC(=O)O)C(=O)N[C@@H](CC(C)C)C(=O)N[C@H](C(=O)N[C@@H](CCC(N)=O)C(=O)N[C@@H](CCSC)C(=O)N[C@@H](CO)C(=O)N1CCC[C@H]1C(=O)N[C@@H](CO)C(=O)N[C@H](C(=O)N[C@H](C(=O)N[C@@H](CO)C(=O)N[C@@H](C)C(=O)N[C@@H](C)C(=O)N[C@@H](CCCNC(=N)N)C(=O)N1CCC[C@H]1C(=O)N[C@@H](CCCCNC(=O)COCC(=O)NCCOCCOCCOCCOCCOCCOCCOCCOCCn1cc(CCCC(=O)Nc2c(CNC(=O)c3cccc(O)c3O)cc(CNC(=O)c3cccc(O)c3O)cc2CNC(=O)c2cccc(O)c2O)nn1)C(N)=O)[C@@H](C)CC)C(C)C)C(C)C)C(C)C (H-SLIRVSQDDLVQMSPSVISAARPK(X1)-NH2)	inactive				inactive	Active	Active	> 64	> 64	
H-VIELGEQTVVATAQEETKQK-NH2	inactive	Active	inactive	inactive	inactive	inactive	inactive			
C#CCNC(=O)CN1CCN(CC(=O)NCCNC(=O)c2cccc(O)c2O)CCN(CC(=O)NCCNC(=O)c2cccc(O)c2O)CCN(CC(=O)NCCNC(=O)c2cccc(O)c2O)CC1	inactive	Active	inactive		Active	inactive		64	64	2
CC[C@H](C)[C@H](NC(=O)[C@H](CCSC)NC(=O)[C@@H](NC(=O)[C@H](C)NC(=O)CNC(=O)[C@H](CC(C)C)NC(=O)[C@H](CC(=O)O)NC(=O)[C@@H](NC(=O)[C@H](CO)NC(=O)[C@H](CO)NC(=O)[C@H](CC(=O)O)NC(=O)COCC(=O)NCCOCCOCCOCCOCCOCCOCCOCCOCCn1cc(CCCC(=O)Nc2c(CNC(=O)c3cccc(O)c3O)cc(CNC(=O)c3cccc(O)c3O)cc2CNC(=O)c2cccc(O)c2O)nn1)C(C)C)[C@@H](C)O)C(=O)N[C@H](C(=O)N[C@@H](CO)C(=O)N[C@@H](CC(N)=O)C(=O)N[C@@H](CCC(N)=O)C(=O)N[C@@H](CC(C)C)C(=O)NCC(=O)N[C@H](C(=O)N[C@H](C(=O)N[C@@H](CCCCN)C(N)=O)[C@@H](C)CC)[C@@H](C)O)[C@@H](C)O (X1-DSSVDLGATMITSNQLGTIK-NH2)	inactive	Active	inactive	Active	inactive	Active	Active	> 64	> 64	
